Results from different studies.
Compare with care: the assays were run in different laboratories.
Target: Maternal embryonic leucine zipper kinase (MELK, Homo sapiens, UniProt Q14680)

| Structure (SMILES) | test | setting | endpoint | result |
| --- | --- | --- | --- | --- |
| Cc1nn(C)cc1-c1nc2c(N3CCN(Cc4ccc(Cl)cc4)CC3)c(Cl)cnc2[nH]1 | binding, competition with immobilised ligand | 1 µM | remaining binding | 100% |
| Cn1cc(-c2cccc(N3CCc4c(sc5c4CC(C)(C)C5)C3=O)c2CO)cc(Nc2ccncn2)c1=O | enzyme activity, inhibitor | 1 µM | inhibition | 5% |
| Cn1cncc1[C@@](O)(COc1ccc(C#N)cc1-c1ccc(OC(F)(F)F)cc1)c1ccc(C#N)cc1 | cell-free assay, competition with immobilised ligand | 1 µM | remaining binding | 79% |
| Cn1cc(-c2cc(F)cc(N3CCn4c(cc5c4CCCC5)C3=O)c2CO)cc(Nc2ccc(N3CCN(C4COC4)CC3)cn2)c1=O | enzyme activity, inhibitor | 0.1 µM | inhibition | 16% |
| COc1ncccc1-c1cnn2ccc(N3CCN(C(=O)OC(C)C)CC3)nc12 | binding, competition with immobilised ligand | 1 µM | remaining binding | 97% |
| CC(C)(C)c1cc(C=C(C#N)C#N)cc(Br)c1O | enzyme activity, inhibitor | 0.5 µM | remaining activity | 91.6% |
| COc1cc(Nc2ncc(F)c(Nc3ccc4c(n3)NC(=O)C(C)(C)O4)n2)cc(OC)c1OC | binding, competition with immobilised ligand | 10 µM | inhibition | 71% |
| O=c1[nH]c2ccccc2n1C1CCN(Cc2ccc(-c3[nH]c4cc5ncnc5cc4nc3-c3ccccc3)cc2)CC1 | cell-free assay | 0.5 µM | remaining signal | 110% |
| N#CC1(c2ccccn2)CCN(Cc2cc(C(=O)O)c(=O)n3ccccc23)CC1 | cell-free assay, competition with immobilised ligand | 1 µM | remaining binding | 55% |
